Assays:
[1] = tested on: naive CD8+ T cells derived from HD-PBMCs; assay type: cell-based, human; details: for CD8+ T-cell induction by AKF9 variants, in words: seven HD-PBMCs, cocktail of AKF9 variants along with the WT, tetramer staining; for immunogenicity (CD8+ T-cell induction), in words: six HD-PBMCs, cocktail of four natural HLA-A24 neoantigens
HLA-A24 on T2-A24 cells = experiment: Peptide-HLA class I stability assay; assay type: binding, human; details: peptide 0.3 to 3 µM
Procedure, shortened: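 TAP-deficient T2-A24 cells were pre-cultured overnight at 25°C. Cells were pulsed with mutant or WT peptide (0.3–3 µM) for 1 h at 25°C, then 3 h at 37°C. Surface HLA-A24 was stained with anti-HLA-A24 (C7709A2) and goat anti-mouse IgG-FITC, then read by flow cytometry. ΔMFI = MFI with peptide minus MFI without. Known HLA-A24 binder and non-binder peptides were controls. Comparison at 1 µM, SEM (n = 3), two-tailed t-test.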

[2] = tested on: neoantigen-reactive CD8+ T-cell clones; experiment: IFNγ ELISpot assay of neoantigen-reactive CD8+ T-cell clones; assay type: cell-based, human; details: T2-A24 pulsed with 20 µM peptide, 24 h 37°C
Procedure, shortened: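 Clones came from single tetramer-positive CD8+ cells sorted and expanded with irradiated allogeneic feeders, 5 μg/mL PHA and 100 IU/mL IL-2. T2-A24 cells were pre-incubated with 20 µM mutant or WT peptide for 2 h at 25°C. Spots were detected with 2 µg/mL biotinylated anti-IFNγ, streptavidin-HRP and AEC substrate.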

Sequence: AYLEAIHDF [ADF9]
- CD8+ T-cell induction by AKF9 variants, in words [1]: increased the frequency

Sequence: AYLEAIHHF [AHF9]
- CD8+ T-cell induction by AKF9 variants, in words [1]: increased the frequency

Sequence: AYLEAIHKF [AKF9]
- number of HDs with CD8+ T-cell response ([1]; of six HD-PBMCs, response = ≥ 4-fold increase with ≥ 0.1% tetramer+ CD8+ cells): three
- CD8+ T-cell induction by AKF9 variants, in words [1]: increased the frequency
- immunogenicity (CD8+ T-cell induction), in words [1]: immunogenic
- effect of the mutation on pHLA I stability versus wild-type peptide (HLA-A24 on T2-A24 cells): unaltered

Sequence: AYLEAIHNF [ANF9]
- recognition by ADF9-reactive CD8+ T-cell clones (D1-D5), IFNγ ELISpot [2]: three of the five clones

Sequence: AYLEAIHYF [AYF9]
- CD8+ T-cell induction by AKF9 variants, in words [1]: increased the frequency

Sequence: HYAALRELI [HI9]
- immunogenicity (CD8+ T-cell induction), in words [1]: failed to induce T-cell responses

Sequence: TLPEEFHEF [TEF9]
- immunogenicity (CD8+ T-cell induction), in words [1]: immunogenic
- effect of the mutation on pHLA I stability versus wild-type peptide (HLA-A24 on T2-A24 cells): increased

Sequence: VYVAKLHDI [VYI9]
- immunogenicity (CD8+ T-cell induction), in words [1]: failed to induce T-cell responses

Reference: article PMC7833734 (Oncoimmunology, 2021)
